Laboratory results taken from ChEMBL document CHEMBL1770092, “Novel N-chloroheterocyclic antimicrobials” (Bioorg Med Chem Lett, 2011).
Values after ≈ are worked out from the molar mass of the structure shown.

What was measured:
Escherichia coli = test: Antibacterial activity against Escherichia coli ATCC 25922 after 1 hr by modified CLSI M26-A method; format: functional; settings: ATCC 25922, 1 h
Procedure, shortened: (§1)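 Minimum bactericidal or fungicidal concentration (µg/mL) by modified CLSI M26-A: isotonic buffered saline at pH 4 replaces Mueller–Hinton broth because chlorine reacts with broth components, and exposure is shortened from 24 h at 35 °C to 1 h at room temperature.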

Staphylococcus aureus = test: Antibacterial activity against Staphylococcus aureus ATCC 29213 after 1 hr by modified CLSI M26-A method; format: functional; settings: ATCC 29213, 1 h; procedure, shortened: as §1
Candida albicans = test: Antifungal activity against Candida albicans ATCC 10231 after 1 hr by modified CLSI M26-A method; format: functional; settings: ATCC 10231, 1 h; procedure, shortened: as §1
[1] = Stability of the compound assessed as half life in aqueous buffer at 40 degC

CC1(C)CS(=O)(=O)CC(C)(C)N1Cl
MBC (Escherichia coli): 2 µg/mL (≈ 8.86 µM)
MBC (Staphylococcus aureus): 1 µg/mL (≈ 4.43 µM)
MFC (Candida albicans): 128 µg/mL (≈ 567 µM)
half-life [1]: > 113 days

CC1(C)C(=O)N(CCS(=O)(=O)[O-])C(=O)N1Cl.[Na+]
MBC (Escherichia coli): 128 µg/mL
MBC (Staphylococcus aureus): 128 µg/mL
MFC (Candida albicans): 128 µg/mL
half-life [1]: 65 days

CC1(C)C(=O)N(CCCS(=O)(=O)[O-])C(=O)N1Cl.[Na+]
MBC (Escherichia coli): 16 µg/mL
MBC (Staphylococcus aureus): 32 µg/mL
MFC (Candida albicans): > 256 µg/mL
half-life [1]: > 14 days

CC1(C)C(=O)N(CCC[N+](C)(C)C)C(=O)N1Cl.[Cl-]
MBC (Escherichia coli): 128 µg/mL
MBC (Staphylococcus aureus): > 128 µg/mL
MFC (Candida albicans): > 1020 µg/mL
half-life [1]: 4 days

CC1(C)C(=O)N(CCCCC[N+](C)(C)C)C(=O)N1Cl.[Cl-]
MBC (Escherichia coli): 128 µg/mL
MBC (Staphylococcus aureus): 128 µg/mL
MFC (Candida albicans): > 1020 µg/mL
half-life [1]: 22 days

CC1(C)C(=O)N(CC[n+]2ccccc2)C(=O)N1Cl.[Cl-]
half-life [1]: 4 days

CC1(C)C(=O)N(CCS(=O)(=O)CCCS(=O)(=O)[O-])C(=O)N1Cl.[Cs+]
MBC (Escherichia coli): 256 µg/mL
MBC (Staphylococcus aureus): > 256 µg/mL
MFC (Candida albicans): > 256 µg/mL
half-life [1]: > 7 days

CN1C(=O)N(Cl)C(C)(C[N+](C)(C)C)C1=O.[Cl-] (stereo not drawn)
MBC (Escherichia coli): 16 µg/mL
MBC (Staphylococcus aureus): 64 µg/mL
MFC (Candida albicans): > 256 µg/mL
half-life [1]: 5 days

CC1(C)C(=O)N(CCS(=O)(=O)[O-])CC(=O)N1Cl.[Na+]
MBC (Escherichia coli): 128 µg/mL
MBC (Staphylococcus aureus): 128 µg/mL
MFC (Candida albicans): > 256 µg/mL
half-life [1]: 90 days

CC1(C)C(=O)N(CCO)CC(=O)N1Cl
half-life [1]: < 1 days

CC1(C)CC(CCO)OC(=O)N1Cl (stereo not drawn)
half-life [1]: > 14 days

CC1(C)CN(CCS(=O)(=O)[O-])C(=O)N1Cl.[Na+]
MBC (Escherichia coli): 32 µg/mL
MBC (Staphylococcus aureus): 64 µg/mL
MFC (Candida albicans): > 256 µg/mL
half-life [1]: > 92 days

CC1(C)CN(CCS(=O)(=O)CCCS(=O)(=O)[O-])C(=O)N1Cl.[Cs+]
MBC (Escherichia coli): 64 µg/mL
MBC (Staphylococcus aureus): 32 µg/mL
half-life [1]: > 112 days

CC(=O)[O-].CC1(C)CN(CC[N+](C)(C)C)C(=O)N1Cl
MBC (Escherichia coli): 512 µg/mL
MBC (Staphylococcus aureus): 128 µg/mL
half-life [1]: 126 days

CN1CC(C)(CO)N(Cl)C1=O (stereo not drawn)
MBC (Escherichia coli): 16 µg/mL (≈ 89.6 µM)
MBC (Staphylococcus aureus): 16 µg/mL (≈ 89.6 µM)
MFC (Candida albicans): 8 µg/mL (≈ 44.8 µM)
half-life [1]: > 58 days

CC1(C)CC([N+](C)(C)C)CC(C)(C)N1Cl.[Cl-]
MBC (Escherichia coli): 16 µg/mL
MBC (Staphylococcus aureus): 8 µg/mL
MFC (Candida albicans): 256 µg/mL
half-life [1]: 28 days

CC1(C)CC(O)CC(C)(C)N1Cl
MBC (Escherichia coli): 1 µg/mL (≈ 5.22 µM)
MBC (Staphylococcus aureus): 4 µg/mL (≈ 20.9 µM)
MFC (Candida albicans): 32 µg/mL (≈ 167 µM)
half-life [1]: 32 days

CC1(C)CC(=O)CC(C)(C)N1Cl
MBC (Escherichia coli): 1 µg/mL (≈ 5.27 µM)
MBC (Staphylococcus aureus): 2 µg/mL (≈ 10.5 µM)
MFC (Candida albicans): 32 µg/mL (≈ 169 µM)
half-life [1]: < 1 days

CC1(C)CN(CCO)C(=O)C(C)(C)N1Cl
MBC (Escherichia coli): 1 µg/mL (≈ 4.26 µM)
MBC (Staphylococcus aureus): 2 µg/mL (≈ 8.52 µM)
MFC (Candida albicans): 8 µg/mL (≈ 34.1 µM)

CC1(C)C(=O)N(CCS(=O)(=O)[O-])C(=O)C(C)(C)N1Cl.[Na+]
MBC (Escherichia coli): 128 µg/mL
MBC (Staphylococcus aureus): 128 µg/mL
MFC (Candida albicans): > 256 µg/mL
half-life [1]: 90 days

CC1(C)C(=O)N(CCCCO)C(C)(C)N1Cl
MBC (Escherichia coli): 2 µg/mL (≈ 8.04 µM)
MBC (Staphylococcus aureus): 2 µg/mL (≈ 8.04 µM)
MFC (Candida albicans): 256 µg/mL (≈ 1030 µM)
half-life [1]: > 92 days

CC1(C)C(=O)N(CCCS(=O)(=O)[O-])C(C)(C)N1Cl.[Na+]
MBC (Escherichia coli): 4 µg/mL
MBC (Staphylococcus aureus): 16 µg/mL
MFC (Candida albicans): 16 µg/mL
half-life [1]: > 249 days

CC1(C)C(=O)N(CCCCS(=O)(=O)[O-])C(C)(C)N1Cl.[Na+]
MBC (Escherichia coli): 16 µg/mL
MBC (Staphylococcus aureus): 8 µg/mL
MFC (Candida albicans): 32 µg/mL
half-life [1]: > 84 days

CC1(C)C(=O)N(CCC[N+](C)(C)C)C(C)(C)N1Cl.[Cl-]
MBC (Escherichia coli): 4 µg/mL
MBC (Staphylococcus aureus): 2 µg/mL
MFC (Candida albicans): 32 µg/mL
half-life [1]: 111 days

CC1(C)C(=O)N(CCCCC[N+](C)(C)C)C(C)(C)N1Cl.[Cl-]
MBC (Escherichia coli): 2 µg/mL
MBC (Staphylococcus aureus): 2 µg/mL
MFC (Candida albicans): 16 µg/mL
half-life [1]: > 160 days
